From ChEMBL document CHEMBL1811838, “Antimalarial activity of natural and synthetic prodiginines” (J Med Chem, 2011)
The source made the active and inactive calls. No cut-off for these calls is given here.

Key:
[1] = system: Plasmodium yoelii; assay: Antimalarial activity Plasmodium yoelii infected in CF-1 mouse assessed as reduction of parasitemia at 5 mg/kg, po qd for 3 days administered 24 hrs after infection measured after 24 hrs last dose relative to control; assay type: functional; parameters: scale not given: the % may be the effect or the level left
Outline: (§1)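 Female outbred CF-1 mice were infected i.v. via the tail vein with 5 × 10^5 P. yoelii Kenya-infected erythrocytes, in groups of five. Compound or vehicle alone was given by gavage in caprylic/capric triglyceride once daily for 3 days, starting 24 h post-infection. One day after the last dose, Giemsa-stained thin smears were scored by microscopy for % parasitemia versus untreated controls. Group mean weight was recorded as day 3 versus day 0.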

[2] = Toxicity in C57BL/6J mouse splenic lymphocytes after 72 hrs by Alamar blue Assay; assay type: cell-based; conditions: splenic lymphocyte
Outline: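 Splenic lymphocytes from C57BL/6J mice washed, then stimulated with 1 μg/mL concanavalin A in RPMI/10% FBS with 50 μM β-mercaptoethanol. Seeded at 2 × 10^5 cells/well with serially diluted compound for 72 h at 37 °C, 5% CO2. Resazurin added (final 10 μM) for another 24 h; fluorescence read at ex 560/em 590 nm.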

[3] = system: Mus musculus; assay: Toxicity in Plasmodium yoelii infected CF-1 mouse assessed as weight loss at 25 mg/kg, po qd for 3 days relative to control; assay type: organism-based; parameters: dose 25 mg/kg, route oral; conditions: in vivo, 72 h; outline: as §1
[4] = system: Mus musculus; assay: Toxicity in Plasmodium yoelii infected CF-1 mouse assessed as weight loss at 5 mg/kg, po qd for 3 days relative to control; assay type: organism-based; parameters: dose 5 mg/kg, route oral; conditions: in vivo, 72 h; outline: as §1
[5] = system: Plasmodium yoelii; assay: Antimalarial activity Plasmodium yoelii infected in CF-1 mouse assessed as reduction of parasitemia at 25 mg/kg, po qd for 3 days administered 24 hrs after infection measured after 24 hrs last dose relative to control; assay type: functional; parameters: scale not given: the % may be the effect or the level left
Outline: (§2)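 Female outbred CF-1 mice infected iv (tail vein) with 5 × 10^5 P. yoelii Kenya-infected erythrocytes. Groups of five given compound or vehicle alone by gavage in caprylic/capric triglyceride once daily for 3 days starting 24 h post-infection. One day after last dose, Giemsa-stained thin smears scored microscopically for % infected erythrocytes vs untreated controls. Group mean weight day 3 vs day 0. Smear-negative mice followed; parasite-free at 28 days counted cured.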

[6] = system: Plasmodium falciparum; assay: Antimalarial activity multidrug-resistant Plasmodium falciparum Dd2 after 72 hrs by SYBR Green I based fluorescence assay; assay type: functional, organism-based; conditions: Dd2, 72 h
Outline: (§3)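 P. falciparum (D6 pansensitive; Dd2 MDR) cultured under standard conditions and grown 72 h with varying compound concentrations, chloroquine positive control or no drug, each condition in quadruplicate. Growth measured by SYBR Green I fluorescence with minor modifications; IC50 = concentration inhibiting growth by 50%.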

[7] = system: Plasmodium falciparum; assay: Antimalarial activity Plasmodium falciparum D6 after 72 hrs by SYBR Green I based fluorescence assay; assay type: functional, organism-based; conditions: D6, 72 h; outline: as §3
[8] = system: Mus musculus; assay: Toxicity in Plasmodium yoelii infected CF-1 mouse assessed as temporary weight loss at 100 mg/kg, po qd for 3 days; assay type: organism-based; parameters: dose 100 mg/kg, route oral; conditions: in vivo, 72 h; outline: as §2
[9] = system: Plasmodium yoelii; assay: Antimalarial activity Plasmodium yoelii infected in CF-1 mouse assessed as complete parasite clearance at 100 mg/kg, po qd for 3 days administered 24 hrs after infection measured after 24 hrs last dose; assay type: functional, organism-based; parameters: dose 100 mg/kg; outline: as §2

SMILES	Activity [1] [%]	IC50 [2] [nM]	Activity [3] [%]	Activity [4] [%]	Activity [5] [%]	IC50 [6] [nM]	IC50 [7] [nM]	Activity [8]	Activity [9]
COC1=CC(c2ccc[nH]2)=N/C1=C\c1[nH]c(Cc2ccc(Cl)cc2)cc1Cc1ccc(Cl)cc1	92	< 125	102.5	107.5	100	4.8	6.1		
CCC1CCCCCCCCC2=N/C(=C\c3[nH]c(-c4ccc[nH]4)cc3OC)C1=C2 (configuration not stated) [METACYCLOPRODIGININE]					>99		1.7	Toxic	Active
CCCc1cc(Cc2ccc(Cl)cc2)c(/C=C2\N=C(c3ccc[nH]3)C=C2OC)[nH]1	94	< 125	87.6	102.9	100	2.6	3		
CCCc1cc(CCC2CCCCC2)c(/C=C2\N=C(c3ccc[nH]3)C=C2OC)[nH]1	97	< 125	84.5	101.5	100	1.3	1.7		
CCCCCCCCc1cc(Cc2ccc(Cl)cc2)c(/C=C2\N=C(c3ccc[nH]3)C=C2OC)[nH]1	72	1100	93.4	100.2	100	12	16		
